Activity calls are given as the source filed them.
Key:
Rattus norvegicus [1] = assay: Effect on plasma growth hormone in anesthetized rat at a dose of 4 ug/100 g of body weight; assay type: functional
Method in brief: (§1)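 Male Charles River rats (175–350 g) anesthetized with sodium pentobarbital (6 mg/100 g body wt); 30 min later, 6–9 per group received a single subcutaneous 0.5-mL injection of saline, GRF(1-29)NH₂ reference, or one of two analogue doses. Jugular vein blood was drawn 15 min post-injection, and plasma GH was measured by radioimmunoassay, reported as ng/mL ± SE.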

Rattus norvegicus [2] = assay: Percent growth hormone releasing activity in anesthetized rat relative to hpGRF (1-29)NH2; assay type: functional
Method in brief: (§2)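 In pentobarbital-anesthetized male Charles River rats (6–9/group), two subcutaneous analogue doses and GRF(1-29)NH₂ reference doses were given. Plasma GH was measured by radioimmunoassay in jugular blood taken 15 min post-injection. Relative potency with 95% confidence limits came from a four-point assay design by Pugsley's method. Not active means no activity at the doses tested.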

Rattus norvegicus [3] = assay: Effect on plasma growth hormone in anesthetized rat at a dose of 10 ug/100 g of body weight; assay type: functional; method in brief: as §1
Rattus norvegicus [4] = assay: Effect on plasma growth hormone in anesthetized rat at a dose of 3 ug/100 g of body weight; assay type: functional; method in brief: as §1
Rattus norvegicus [5] = assay: Effect on plasma growth hormone in anesthetized rat at a dose of 1.2 ug/100 g of body weight; assay type: functional; method in brief: as §1
Rattus norvegicus [6] = assay: Effect on plasma growth hormone in anesthetized rat at a dose of 5 ug/100 g of body weight; assay type: functional; method in brief: as §1
Rattus norvegicus [7] = assay: Effect on plasma growth hormone in anesthetized rat at a dose of 25 ug/100 g of body weight; assay type: functional; method in brief: as §1
Rattus norvegicus [8] = assay: Percent growth hormone releasing activity in anesthetized rat relative to hpGRF (1-29)NH2; Not active; assay type: functional, organism-based; method in brief: as §2
Rattus norvegicus [9] = assay: Effect on plasma growth hormone in anesthetized rat at a dose of 32 ug/100 g of body weight; assay type: functional; method in brief: as §1
Rattus norvegicus [10] = assay: Effect on plasma growth hormone in anesthetized rat at a dose of 16 ug/100 g of body weight; assay type: functional; method in brief: as §1
Rattus norvegicus [11] = assay: Effect on plasma growth hormone in anesthetized rat at a dose of 50 ug/100 g of body weight; assay type: functional; method in brief: as §1
Rattus norvegicus [12] = assay: Effect on plasma growth hormone in anesthetized rat at a dose of 125 ug/100 g of body weight; assay type: functional; method in brief: as §1
Rattus norvegicus [13] = assay: Effect on plasma growth hormone in anesthetized rat at a dose of 20 ug/100 g of body weight; assay type: functional; method in brief: as §1
Rattus norvegicus [14] = assay: Effect on plasma growth hormone in anesthetized rat at a dose of 0.25 ug/100 g of body weight; assay type: functional; method in brief: as §1
Rattus norvegicus [15] = assay: Effect on plasma growth hormone in anesthetized rat at a dose of 0.62 ug/100 g of body weight; assay type: functional; method in brief: as §1

CC[C@H](C)[C@H](NC(=O)[C@H](C)NC(=O)[C@H](CC(=O)O)NC(=O)[C@H](C)NC(=O)[C@@H](N)Cc1ccc(O)cc1)C(=O)N[C@@H](Cc1ccccc1)C(=O)N[C@H](C(=O)N[C@H](CC(N)=O)C(=O)N[C@@H](CO)C(=O)N[C@@H](Cc1ccc(O)cc1)C(=O)N[C@@H](CCCN=C(N)N)C(=O)N[C@@H](CCCCN)C(=O)N[C@H](C(=O)N[C@@H](CC(C)C)C(=O)NCC(=O)N[C@@H](CCC(N)=O)C(=O)N[C@@H](CC(C)C)C(=O)N[C@@H](CO)C(=O)N[C@@H](C)C(=O)N[C@@H](CCCN=C(N)N)C(=O)N[C@@H](CCCCN)C(=O)N[C@@H](CC(C)C)C(=O)N[C@@H](CC(C)C)C(=O)N[C@@H](CCC(N)=O)C(=O)N[C@@H](CC(=O)O)C(=O)N[C@H](C(=O)N[C@@H](CCSC)C(=O)N[C@@H](CO)C(=O)N[C@@H](CCCN=C(N)N)C(N)=O)[C@@H](C)CC)C(C)C)[C@@H](C)O
Activity (Rattus norvegicus [1]): 1296 ng/mL
Activity (Rattus norvegicus [2]): 221%
Activity (Rattus norvegicus [3]): 2397 ng/mL

CC[C@H](C)[C@H](NC(=O)[C@H](C)NC(=O)[C@H](CC(=O)O)NC(=O)[C@@H](C)NC(=O)[C@@H](Cc1ccc(O)cc1)NC(C)=O)C(=O)N[C@@H](Cc1ccccc1)C(=O)N[C@H](C(=O)N[C@@H](CC(N)=O)C(=O)N[C@@H](CO)C(=O)N[C@@H](Cc1ccc(O)cc1)C(=O)N[C@@H](CCCN=C(N)N)C(=O)N[C@@H](CCCCN)C(=O)N[C@H](C(=O)N[C@@H](CC(C)C)C(=O)NCC(=O)N[C@@H](CCC(N)=O)C(=O)N[C@@H](CC(C)C)C(=O)N[C@@H](CO)C(=O)N[C@@H](C)C(=O)N[C@@H](CCCN=C(N)N)C(=O)N[C@@H](CCCCN)C(=O)N[C@@H](CC(C)C)C(=O)N[C@@H](CC(C)C)C(=O)N[C@@H](CCC(N)=O)C(=O)N[C@@H](CC(=O)O)C(=O)N[C@H](C(=O)N[C@@H](CCSC)C(=O)N[C@@H](CO)C(=O)N[C@@H](CCCN=C(N)N)C(N)=O)[C@@H](C)CC)C(C)C)[C@@H](C)O (stereo in doubt; 13)
Activity (Rattus norvegicus [2]): 1297%
Activity (Rattus norvegicus [4]): 3504 ng/mL
Activity (Rattus norvegicus [5]): 1329 ng/mL

CC[C@H](C)[C@H](NC(=O)[C@H](C)NC(=O)[C@H](CC(=O)O)NC(=O)[C@@H](C)NC(=O)[C@@H](Cc1ccc(O)cc1)NC(C)=O)C(=O)N[C@@H](Cc1ccccc1)C(=O)N[C@H](C(=O)N[C@@H](CC(N)=O)C(=O)N[C@@H](CO)C(=O)N[C@@H](Cc1ccc(O)cc1)C(=O)N[C@@H](CCCN=C(N)N)C(=O)N[C@@H](CCCCN)C(=O)N[C@H](C(=O)N[C@@H](CC(C)C)C(=O)NCC(=O)N[C@@H](CCC(N)=O)C(=O)N[C@@H](CC(C)C)C(=O)N[C@@H](CO)C(=O)N[C@@H](C)C(=O)N[C@@H](CCCN=C(N)N)C(=O)N[C@@H](CCCCN)C(=O)N[C@@H](CC(C)C)C(=O)N[C@@H](CC(C)C)C(=O)N[C@@H](CCC(N)=O)C(=O)N[C@@H](CC(=O)O)C(=O)N[C@H](C(=O)N[C@@H](CCSC)C(=O)N[C@@H](CO)C(=O)N[C@@H](CCCN=C(N)N)C(N)=O)[C@@H](C)CC)C(C)C)[C@@H](C)O (stereo in doubt; 6)
Activity (Rattus norvegicus [6]): 324 ng/mL
Activity (Rattus norvegicus [7]): 374 ng/mL

CC[C@H](C)[C@H](NC(=O)[C@H](C)NC(=O)[C@H](CC(=O)O)NC(=O)[C@@H](Cc1ccccc1)NC(=O)[C@H](Cc1ccc(O)cc1)NC(C)=O)C(=O)N[C@@H](Cc1ccccc1)C(=O)N[C@H](C(=O)N[C@@H](CC(N)=O)C(=O)N[C@@H](CO)C(=O)N[C@@H](Cc1ccc(O)cc1)C(=O)N[C@@H](CCCN=C(N)N)C(=O)N[C@@H](CCCCN)C(=O)N[C@H](C(=O)N[C@@H](CC(C)C)C(=O)NCC(=O)N[C@@H](CCC(N)=O)C(=O)N[C@@H](CC(C)C)C(=O)N[C@@H](CO)C(=O)N[C@@H](C)C(=O)N[C@@H](CCCN=C(N)N)C(=O)N[C@@H](CCCCN)C(=O)N[C@@H](CC(C)C)C(=O)N[C@@H](CC(C)C)C(=O)N[C@@H](CCC(N)=O)C(=O)N[C@@H](CC(=O)O)C(=O)N[C@H](C(=O)N[C@@H](CCSC)C(=O)N[C@@H](CO)C(=O)N[C@@H](CCCN=C(N)N)C(N)=O)[C@@H](C)CC)C(C)C)[C@@H](C)O
Activity (Rattus norvegicus [6]): 475 ng/mL
Activity (Rattus norvegicus [3]): 422 ng/mL
Activity (Rattus norvegicus [8]): inactive

CC[C@H](C)[C@H](NC(=O)[C@H](C)NC(=O)[C@H](CC(=O)O)NC(=O)[C@@H](C)NC(=O)[C@@H](Cc1ccc(O)cc1)NC(C)=O)C(=O)N[C@@H](Cc1ccccc1)C(=O)N[C@H](C(=O)N[C@@H](CC(N)=O)C(=O)N[C@@H](CO)C(=O)N[C@@H](Cc1ccc(O)cc1)C(=O)N[C@@H](CCCN=C(N)N)C(=O)N[C@@H](CCCCN)C(=O)N[C@H](C(=O)N[C@@H](CC(C)C)C(=O)NCC(=O)N[C@@H](CCC(N)=O)C(=O)N[C@@H](CC(C)C)C(=O)N[C@@H](CO)C(=O)N[C@@H](C)C(=O)N[C@@H](CCCN=C(N)N)C(=O)N[C@@H](CCCCN)C(=O)N[C@@H](CC(C)C)C(=O)N[C@@H](CC(C)C)C(=O)N[C@@H](CCC(N)=O)C(=O)N[C@@H](CC(=O)O)C(=O)N[C@H](C(=O)N[C@@H](CCSC)C(=O)N[C@@H](CO)C(=O)N[C@@H](CCCN=C(N)N)C(N)=O)[C@@H](C)CC)C(C)C)[C@@H](C)O (stereo in doubt; 19)
Activity (Rattus norvegicus [9]): 2378 ng/mL
Activity (Rattus norvegicus [2]): 52%
Activity (Rattus norvegicus [10]): 504 ng/mL

CC[C@H](C)[C@H](NC(=O)[C@H](C)NC(=O)[C@H](CC(=O)O)NC(=O)[C@@H](C)NC(=O)[C@@H](Cc1ccc(O)cc1)NC(C)=O)C(=O)N[C@@H](Cc1ccccc1)C(=O)N[C@H](C(=O)N[C@@H](CC(N)=O)C(=O)N[C@@H](CO)C(=O)N[C@@H](Cc1ccc(O)cc1)C(=O)N[C@@H](CCCN=C(N)N)C(=O)N[C@@H](CCCCN)C(=O)N[C@H](C(=O)N[C@@H](CC(C)C)C(=O)NCC(=O)N[C@@H](CCC(N)=O)C(=O)N[C@@H](CC(C)C)C(=O)N[C@@H](CO)C(=O)N[C@@H](C)C(=O)N[C@@H](CCCN=C(N)N)C(=O)N[C@@H](CCCCN)C(=O)N[C@@H](CC(C)C)C(=O)N[C@@H](CC(C)C)C(=O)N[C@@H](CCC(N)=O)C(=O)N[C@@H](CC(=O)O)C(=O)N[C@H](C(=O)N[C@@H](CCSC)C(=O)N[C@@H](CO)C(=O)N[C@@H](CCCN=C(N)N)C(N)=O)[C@@H](C)CC)C(C)C)[C@@H](C)O (stereo in doubt; 5)
Activity (Rattus norvegicus [11]): 435 ng/mL
Activity (Rattus norvegicus [2]): <5%
Activity (Rattus norvegicus [12]): 670 ng/mL

CC[C@H](C)[C@H](NC(=O)[C@H](C)NC(=O)[C@H](CC(=O)O)NC(=O)[C@H](C)NC(=O)[C@@H](N)Cc1ccc(O)cc1)C(=O)N[C@@H](Cc1ccccc1)C(=O)N[C@H](C(=O)N[C@@H](CC(N)=O)C(=O)N[C@@H](CO)C(=O)N[C@@H](Cc1ccc(O)cc1)C(=O)N[C@@H](CCCN=C(N)N)C(=O)N[C@@H](CCCCN)C(=O)N[C@H](C(=O)N[C@@H](CC(C)C)C(=O)NCC(=O)N[C@@H](CCC(N)=O)C(=O)N[C@@H](CC(C)C)C(=O)N[C@@H](CO)C(=O)N[C@@H](C)C(=O)N[C@@H](CCCN=C(N)N)C(=O)N[C@@H](CCCCN)C(=O)N[C@@H](CC(C)C)C(=O)N[C@@H](CC(C)C)C(=O)N[C@@H](CCC(N)=O)C(=O)N[C@@H](CC(=O)O)C(=O)N[C@H](C(=O)N[C@@H](CCSC)C(=O)N[C@@H](CO)C(=O)N[C@@H](CCCN=C(N)N)C(N)=O)[C@@H](C)CC)C(C)C)[C@@H](C)O
Activity (Rattus norvegicus [13]): 1781 ng/mL

CC[C@H](C)[C@H](NC(=O)[C@H](C)NC(=O)[C@H](CC(=O)O)NC(=O)[C@@H](C)NC(=O)[C@@H](Cc1ccc(O)cc1)NC(C)=O)C(=O)N[C@@H](Cc1ccccc1)C(=O)N[C@H](C(=O)N[C@@H](CC(N)=O)C(=O)N[C@@H](CO)C(=O)N[C@@H](Cc1ccc(O)cc1)C(=O)N[C@@H](CCCN=C(N)N)C(=O)N[C@@H](CCCCN)C(=O)N[C@H](C(=O)N[C@@H](CC(C)C)C(=O)NCC(=O)N[C@@H](CCC(N)=O)C(=O)N[C@@H](CC(C)C)C(=O)N[C@@H](CO)C(=O)N[C@@H](C)C(=O)N[C@@H](CCCN=C(N)N)C(=O)N[C@@H](CCCCN)C(=O)N[C@@H](CC(C)C)C(=O)N[C@@H](CC(C)C)C(=O)N[C@@H](CCC(N)=O)C(=O)N[C@@H](CC(=O)O)C(=O)N[C@H](C(=O)N[C@@H](CCSC)C(=O)N[C@@H](CO)C(=O)N[C@@H](CCCN=C(N)N)C(N)=O)[C@@H](C)CC)C(C)C)[C@@H](C)O (stereo in doubt; 12)
Activity (Rattus norvegicus [2]): 3817%
Activity (Rattus norvegicus [14]): 1235 ng/mL
Activity (Rattus norvegicus [15]): 2386 ng/mL

CC[C@H](C)[C@H](NC(=O)[C@H](C)NC(=O)[C@H](CC(=O)O)NC(=O)[C@@H](C)NC(=O)[C@@H](Cc1ccc(O)cc1)NC(C)=O)C(=O)N[C@@H](Cc1ccccc1)C(=O)N[C@H](C(=O)N[C@@H](CC(N)=O)C(=O)N[C@@H](CO)C(=O)N[C@@H](Cc1ccc(O)cc1)C(=O)N[C@@H](CCCN=C(N)N)C(=O)N[C@@H](CCCCN)C(=O)N[C@H](C(=O)N[C@@H](CC(C)C)C(=O)NCC(=O)N[C@@H](CCC(N)=O)C(=O)N[C@@H](CC(C)C)C(=O)N[C@@H](CO)C(=O)N[C@@H](C)C(=O)N[C@@H](CCCN=C(N)N)C(=O)N[C@@H](CCCCN)C(=O)N[C@@H](CC(C)C)C(=O)N[C@@H](CC(C)C)C(=O)N[C@@H](CCC(N)=O)C(=O)N[C@@H](CC(=O)O)C(=O)N[C@H](C(=O)N[C@@H](CCSC)C(=O)N[C@@H](CO)C(=O)N[C@@H](CCCN=C(N)N)C(N)=O)[C@@H](C)CC)C(C)C)[C@@H](C)O (stereo in doubt; 4)
Activity (Rattus norvegicus [6]): 805 ng/mL
Activity (Rattus norvegicus [2]): 110%
Activity (Rattus norvegicus [7]): 2234 ng/mL

Reference: ChEMBL document CHEMBL1122887, “Structure-activity studies on the N-terminal region of growth hormone releasing factor” (1985)
